Results on 1 compound are retold here after ChEMBL document CHEMBL5365494, “Bis-6-amidino-benzothiazole Derivative that Cures Experimental Stage 1 African Trypanosomiasis with a Single Dose” (J Med Chem, 2023).

Calls of active or inactive are those of the source. No cut-off for these calls is given here.

Data set [1] concerns Trypanosoma brucei brucei. The data set is described as follows: Antitrypanosomal activity against stage-1 bioluminescent Trypanosoma brucei brucei GVR35-VSL2 expressing red-shifted luciferase infected in BALB/c mouse assessed as reduction in parasite growth by measuring curation rate at 20 mg/kg, po administered once daily for 4 days starting from 4 days post infection by luciferase based bioluminescence assay relative to control. The data set is classed as functional. The conditions noted are these: time 4 day. Also noted: scale not given: the % may be the effect or the level left. The essentials: (§1)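 BALB/c mice infected with 30,000 bioluminescent bloodstream-form T. brucei; dosing i.p. or oral from 4 days post-infection, single or once daily for 4 days. Monitored by in vivo imaging after i.p. d-luciferin 150 mg kg⁻¹ under isoflurane, with total body flux from dorsal plus ventral images. Cure required negativity by both in vivo and ex vivo imaging.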

Data set [2] in a line: Toxicity in BALB/c mouse infected with bioluminescent Trypanosoma brucei brucei GVR35-VSL2 expressing red-shifted luciferase assessed as lack of activity in animal at 20 mg/kg, po administered once daily for 4 days. The conditions noted are these: in vivo, 96 h, time 4 day. The data set is classed as organism-based. An outline of the steps:
(§2)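 Infected BALB/c mice (bioluminescent T. brucei, 30,000 parasites) dosed i.p. or orally once daily for 4 days starting day 4 post-infection; observed for piloerection, hunching, shaking, lack of activity and body weight change.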

A short description of data set [3]: Drug localization in lysosomes of Trypanosoma brucei bloodstream form assessed as colocalization at 10 ug/ml incubated upto 180 mins by LysoTrack dye based fluorescence microscopy. The data set is classed as ADME, subcellular, Lysosome. Conditions: 3 h, dose 10 µg/ml. An outline of the steps:
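Parasites pre-loaded with 100 nM LysoTracker for 45 min, washed, then exposed to compound 10 μg mL⁻¹; aliquots fixed in 4% PFA at each timepoint, DAPI-mounted, imaged by fluorescence microscopy.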

Data set [4] in a line: Drug uptake in blood stream form of Trypanosoma brucei at 10 ug/ml incubated for 6 hrs in presence of bafilomycin Al by fluorescence microscopy. Conditions: dose 10 µg/ml. The data set is classed as ADME, tissue-based. An outline of the steps:
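Bloodstream-form T. brucei incubated 6 h with compound 10 μg mL⁻¹ with or without 8 nM BafA1, then imaged by fluorescence microscopy.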

In data set [5] the test system is Trypanosoma brucei. The data set is described as follows: Antitrypanosomal activity against blood stream form of Trypanosoma brucei 221a variant assessed as parasite growth inhibition at 0.3 nM preincubated for 24 hrs followed by subculturing with fresh medium with compounds and measured after 6 days by resazurin dye based fluorescence analysis. The data set is classed as functional, organism-based. The conditions noted are these: time 7.0 day. An outline of the steps: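 Bloodstream-form T. brucei seeded in flasks at 10^5 mL^-1 with a range of compound concentrations. Every 24 h parasites were sub-cultured back to 10^5 mL^-1 in continued compound presence, through day 10. Growth reported as cumulative parasite number. In a washout arm, parasites were exposed for 3 days, moved to compound-free medium and followed for 12 days.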
(Alamar Blue is a resazurin reagent that responds to reducing activity.)

The nature of data set [6]: Toxicity in BALB/c mouse infected with bioluminescent Trypanosoma brucei brucei GVR35-VSL2 expressing red-shifted luciferase assessed as hunching in animal at 0.25 to 20 mg/kg, ip administered once daily for 4 days. The conditions noted are these: in vivo, 96 h, dose 0.25-20 mg/kg, time 4 day. It counts as organism-based. The essentials:
as §2

A short description of data set [7]: Toxicity in BALB/c mouse infected with bioluminescent Trypanosoma brucei brucei GVR35-VSL2 expressing red-shifted luciferase assessed as piloerection in animal at 20 mg/kg, po administered once daily for 4 days. The conditions noted are these: in vivo, 96 h, time 4 day. The data set is classed as organism-based. The essentials:
as §2

The nature of data set [8]: Toxicity in BALB/c mouse infected with bioluminescent Trypanosoma brucei brucei GVR35-VSL2 expressing red-shifted luciferase assessed as body weight loss at 20 mg/kg, ip administered once daily for 4 days. The data set is classed as organism-based. The conditions noted are these: in vivo, 96 h, time 4 day. An outline of the steps:
as §2

Data set [9] is described as follows: Metabolic stability in mouse liver microsomes assessed as half life at 1 uM measured upto 60 mins in presence of NADPH by LC-MS/MS analysis. The data set is classed as ADME, Microsome. The conditions noted are these: 1 h. In general terms: Microsomes from liver hold many membrane-bound enzymes, among them those of drug oxidation.
In data set [10] the test system is Plasmodium falciparum. Put plainly: Antiplasmodial activity against Plasmodium falciparum 3D7 infected in human erythrocytes assessed as inhibition of asexual parasite development measured after 96 hrs by fluorescence based assay. The data set is classed as functional, organism-based. The conditions noted are these: 3D7, Erythrocyte. The essentials:
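3D7 asexual parasites in human erythrocytes (RPMI 1640, 0.5% Albumax II, 50 μM hypoxanthine, 2 mM L-glutamine, 5% CO2), 2% parasitemia/1% hematocrit; compound in DMSO dilutions, 96 h at 37 °C. Freeze-thaw, SYBR green lysis buffer, 1 h, fluorescence ex 485/em 535 nm. Normalized to DMSO and 1 μM dihydroartemisinin; EC50 from triplicate independent dose-response curves.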

A short description of data set [11]: Cytotoxicity against rat L6 cells assessed as cell growth inhibition incubated for 6 days by resazurin dye based assay. It counts as toxicity. An outline of the steps:
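Rat L6 myoblasts seeded at 1×10⁴ mL⁻¹ in RPMI-1640 with a range of compound concentrations, 6 days at 37 °C; resazurin added, 6 h further, fluorescence ex 545/em 590 nm.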

The subject of data set [12] is Trypanosoma brucei brucei. Put plainly: Antitrypanosomal activity against stage-1 bioluminescent Trypanosoma brucei brucei GVR35-VSL2 expressing red-shifted luciferase infected in BALB/c mouse assessed as parasite killing by measuring reduction in bioluminescent signal at 20 mg/kg, ip administered as single dose starting from 4 days post infection and measured on 3 to 7 days by luciferase based bioluminescence assay. The data set is classed as functional, organism-based. Conditions: time 3-7 day. An outline of the steps:
as §1

The test system of data set [13] is Trypanosoma brucei. The data set is described as follows: Induction of tetracycline dependent drug resistant in Trypanosoma brucei MiTat 1.2, clone 221a assessed as outgrowth of resistant parasites at 1 to 2 ng/ml measured for 10 days. The data set is classed as functional. The conditions noted are these: dose 1-2 ng/ml, time 10.0 day.
Data set [14] deals with Trypanosoma brucei brucei. The data set is described as follows: Antitrypanosomal activity against stage-1 bioluminescent Trypanosoma brucei brucei GVR35-VSL2 expressing red-shifted luciferase infected in BALB/c mouse assessed as reduction in parasite growth at 2 mg/kg, ip administered as single dose for 1 day starting from 4 days post infection by luciferase based bioluminescence assay. The data set is classed as functional, organism-based. The essentials:
as §1

A short description of data set [15]: Drug localization in lysosomes of Trypanosoma brucei bloodstream form at 10 ug/ml measured after 6 hrs in presence of bafilomycin Al by TbCatL antibody based immunofluorescence microscopy. It counts as ADME, subcellular, Lysosome. Conditions: dose 10 µg/ml. The essentials: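 Parasites exposed to compound 10 μg mL⁻¹ for 6 h, with or without BafA1 8 nM; fixed 4% PFA, permeabilized 0.1% Triton X-100, blocked 1% BSA, rabbit anti-TbCatL 1:200 overnight at 4 °C, then Alexa 488 anti-rabbit 2 μg mL⁻¹ 1 h at 37 °C; fluorescence microscopy.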

Data set [16] has as its system Trypanosoma brucei. The data set is described as follows: Resistance development in blood stream form of Trypanosoma brucei assessed as fold increase in resistance at 10 ug/ml preincubated for 6 hrs with bafilomycin Al followed by compound addition and measured after 48 hrs by resazurin dye-based analysis. The data set is classed as functional. Conditions: dose 10 µg/ml. An outline of the steps:
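Bloodstream-form T. brucei pre-incubated 6 h in 4 or 8 nM bafilomycin A1, then given compound and kept in BafA1. The run then followed the 48 h microtiter resazurin assay: start at 2.5×10^4 mL^-1, 37 °C, 16 h resazurin, fluorescence ex 545/em 590 nm. Done in triplicate.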

Data set [17] in a line: Toxicity in BALB/c mouse infected with bioluminescent Trypanosoma brucei brucei GVR35-VSL2 expressing red-shifted luciferase assessed as piloerection in animal at 0.25 to 20 mg/kg, ip administered once daily for 4 days. The conditions noted are these: in vivo, 96 h, dose 0.25-20 mg/kg, time 4 day. The data set is classed as organism-based. An outline of the steps:
as §2

The nature of data set [18]: Selectivity index, ratio of EC50 for cytotoxicity against rat L6 cells to EC50 for antitrypanosomal activity against bloodstream form of Trypanosoma brucei brucei 221a variant. Conditions: read-out: Ratio EC50. It counts as toxicity, cell-based. An outline of the steps: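 L6 rat myoblasts seeded at 1×10^4 mL^-1 in RPMI-1640 with a compound concentration range for 6 days at 37 °C. Resazurin added for 6 h, then fluorescence read.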

Data set [19] concerns Trypanosoma brucei brucei. The data set is described as follows: Antitrypanosomal activity against stage-2 bioluminescent Trypanosoma brucei brucei GVR35-VSL2 expressing red-shifted luciferase infected in CD-1 mouse assessed as reduction in parasite growth at 10 to 20 mg/kg, ip administered daily for 3 days starting from 13 days post infection by bioluminescence based assay. The data set is classed as functional, organism-based. The conditions noted are these: dose 10-20 mg/kg, time 3.0 day.

For `CS(=O)(=O)O.CS(=O)(=O)O.N=C(N)c1ccc2nc(C3CCC(c4nc5ccc(C(=N)N)cc5s4)CC3)sc2c1` (centres undefined), the Activity in data set [1] is 20%; in [2], “Non-Toxic”; in [6], “Non-Toxic”; in data set [7], “Non-Toxic”; in data set [8] it was under 10%; in [17] it was “Non-Toxic”. Besides, the values for the Drug uptake result in [3], in data set [4] and in data set [15] were “Active”, “Not Active” and “Not Active”, respectively. Besides, the result in data set [5] and in [12] was Active. For the same compound, in [9], the t1/2 was over 1 h. The EC50 in [10] was 0.0253 µM. In addition, the EC50 at 6 days in data set [11] came to 13.4 µM. Besides, the outcome in data set [13], in [14] and in data set [19] was inactive. Further, the “fold change (FC)” value in [16] is recorded as 5. The selectivity ratio in data set [18] was determined as 26300.

Broadly, the EC50 is the concentration needed to bring the measured effect to its halfway point.
